Measured values from article PMC5093073 (Cancer prevention research (Philadelphia, Pa.), 2016).
“Also recorded” adds a separate entry of the source. Where two headings read alike, the source gives them in different places.

What was measured:
[1] = system: systemic PGE2 biosynthesis; details: ibuprofen 800 mg 4 times daily; cited from earlier work
[2] = system: COX-derived PGE2 in A549 lung adenocarcinoma cells; experiment: PGE2 biosynthesis from [2H8]AA in A549 cells; type: cell-based, human; details: for inhibition of PGE2 synthesis: IL-1β-activated A549, 100 nM inhibitor
How it was run: (§1)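 Cells grown in DMEM with 10% FBS at 37°C, 5% CO₂, then given 1 ng/ml IL-1β for 24 h at 90% confluence to induce COX-2. In albumin-free medium, cells were preincubated for 30 min at 37°C with graded concentrations of test compound. Then 2.0 µM [²H₈]AA was added for 15 min, and the medium was harvested for GC/NICI/MS measurement of [²H₈]-PGE₂.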

[3] = system: COX-1 in human washed platelets; experiment: Prostanoid; type: cell-based; details: 100 nM inhibitor; for effect on TxB2 synthesis by washed platelets: platelets without A549 cells
[4] = system: COX-derived PGE2 in HCA-7 colon cancer cells; experiment: PGE2 biosynthesis from [2H8]AA in HCA-7 cells; type: cell-based; details: Homo sapiens
How it was run: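 HCA-7 cells were grown in DMEM with 10% FBS at 37°C, 5% CO₂, without IL-1β activation. In albumin-free medium, cells were preincubated for 30 min at 37°C with test compound. Then 2.0 µM [²H₈]AA was added and incubation continued for 15 min. The harvested medium was analysed by GC/NICI/MS for [²H₈]-PGE₂.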

[5] = system: COX-derived PGE2 in H2122 lung adenocarcinoma cells; experiment: PGE2 biosynthesis from [2H8]AA in H2122 cells; type: cell-based, human
How it was run: as §1

[6] = system: platelet TxB2 production; experiment: Serum thromboxane B2 levels in healthy volunteers; type: in vivo, human; details: aspirin 81 mg daily 2 weeks
[7] = system: COX-derived PGE2 in HT-29 colon cancer cells; experiment: PGE2 biosynthesis from [2H8]AA in HT-29 cells; type: cell-based; details: Homo sapiens, HT-29, read-out: IC50 for inhibition of PGE2 biosynthesis
[8] = system: systemic PGE2 biosynthesis; experiment: Urinary PGE-M; type: in vivo, human; details: for reduction in extra-platelet PGE2 production: corrected for platelet-derived PGE2, aspirin 81 mg daily 2 weeks; for reduction of urinary PGE-M levels: aspirin 81 mg daily 2 weeks
[9] = system: platelet-A549 cell aggregates; type: cell-based, human; details: platelets from blood treated with 100 µM aspirin 40 min, washed, ADP-activated
[10] = system: adenocarcinoma metastasis; details: cited from earlier work
[11] = target: T1, COX-2 (Homo sapiens, UniProt P35354); type: cell-based; details: IL-1β-activated A549, pretreated with 100 µM aspirin
T1 sequence (P35354 18-604): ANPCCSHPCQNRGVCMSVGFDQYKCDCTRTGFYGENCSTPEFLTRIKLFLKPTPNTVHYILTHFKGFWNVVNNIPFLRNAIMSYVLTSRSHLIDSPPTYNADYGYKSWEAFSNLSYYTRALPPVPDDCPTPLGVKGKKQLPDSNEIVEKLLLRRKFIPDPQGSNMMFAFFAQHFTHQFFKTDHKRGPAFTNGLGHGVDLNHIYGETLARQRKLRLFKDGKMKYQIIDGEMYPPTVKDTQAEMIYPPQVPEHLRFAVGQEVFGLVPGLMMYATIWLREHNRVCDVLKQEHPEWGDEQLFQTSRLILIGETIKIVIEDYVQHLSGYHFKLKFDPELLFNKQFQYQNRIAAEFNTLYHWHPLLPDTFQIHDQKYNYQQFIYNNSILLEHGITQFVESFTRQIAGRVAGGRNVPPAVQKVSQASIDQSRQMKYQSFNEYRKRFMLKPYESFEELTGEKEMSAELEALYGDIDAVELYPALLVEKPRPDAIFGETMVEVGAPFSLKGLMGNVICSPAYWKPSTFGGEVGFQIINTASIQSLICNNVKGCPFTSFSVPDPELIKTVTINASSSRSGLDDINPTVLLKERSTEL

[12] = system: COX-derived PGE2 in HCC827 lung adenocarcinoma cells; experiment: PGE2 biosynthesis from [2H8]AA in HCC827 cells; type: cell-based; details: Homo sapiens, HCC827, read-out: IC50 for inhibition of PGE2 biosynthesis

Structure (SMILES): CC(C)Cc1ccc(C(C)C(=O)O)cc1 (stereo not drawn) [ibuprofen]
- reduction of PGE2 production in humans [1]: 63%

Structure (SMILES): CS(=O)(=O)Nc1ccc([N+](=O)[O-])cc1OC1CCCCC1 [NS-398]
- inhibition of PGE2 synthesis [2]: fully blocks
- effect on PGE2 production in washed platelets [3]: does not block
- effect on TxB2 synthesis by washed platelets [3]: did not inhibit; also recorded: does not block

Structure (SMILES): Cc1onc(-c2ccccc2)c1-c1ccc(S(N)(=O)=O)cc1 [valdecoxib]
- inhibition at 0.1 µM ([4]; HCA-7, read-out: inhibition of PGE2 synthesis): 60%
- inhibition of PGE2 synthesis [2]: fully inhibited
- inhibition of PGE2 synthesis ([5]; H2122, 100 nM inhibitor): fully inhibited
- effect on TxB2 synthesis by washed platelets [3]: no effect

Structure (SMILES): CC(=O)Oc1ccccc1C(=O)O [aspirin, acetyl salicylic acid]
- reduction of serum thromboxane B2 levels [6]: 96.6%
- IC50 ([4]; HCA-7, read-out: IC50 for inhibition of PGE2 biosynthesis): 3.9 ± 0.7 µM
- IC50 [7]: 8.9 ± 1.2 µM
- IC50 ([2]; Homo sapiens, A549, read-out: IC50 for inhibition of PGE2 biosynthesis): 7.2 ± 1.1 µM
- IC50 ([5]; Homo sapiens, NCI-H2122, read-out: IC50 for inhibition of PGE2 biosynthesis): 15 ± 1.3 µM
- reduction in extra-platelet PGE2 production ([8]; females): 55.4%
- reduction of urinary PGE-M levels ([8]; healthy females): 56%
- reduction of urinary PGE-M levels ([8]; healthy males): 39%
- reduction in extra-platelet PGE2 production ([8]; males): 38.6%
- COX-2 protein expression in A549 cells [9]: still upregulated
- PGE2 production by platelet-A549 aggregates [9]: significantly inhibited; also recorded: effectively blocked
- hazard ratio for later metastasis ([10]; adenocarcinomas other than those of the colon): 0.47
- hazard ratio for later metastasis ([10]; colon cancers, no metastasis at diagnosis, 95% CI 0.03–0.56, p=0.007): 0.13
- reduction of development of metastases ([10]; patients who develop cancer while receiving aspirin): 69%
- blockade of COX-2 labeling by fluorocoxib A [11]: effectively blocked COX-2 labeling; also recorded: inhibited COX-2 associated fluorocoxib A fluorescence
- IC50 [12]: 22.5 ± 3.2 µM
